T1: NS3 genotype-4 (Hepatitis C virus genotype 4a, UniProt O39929)
T1 sequence (O39929 1027-1657 limits assumed): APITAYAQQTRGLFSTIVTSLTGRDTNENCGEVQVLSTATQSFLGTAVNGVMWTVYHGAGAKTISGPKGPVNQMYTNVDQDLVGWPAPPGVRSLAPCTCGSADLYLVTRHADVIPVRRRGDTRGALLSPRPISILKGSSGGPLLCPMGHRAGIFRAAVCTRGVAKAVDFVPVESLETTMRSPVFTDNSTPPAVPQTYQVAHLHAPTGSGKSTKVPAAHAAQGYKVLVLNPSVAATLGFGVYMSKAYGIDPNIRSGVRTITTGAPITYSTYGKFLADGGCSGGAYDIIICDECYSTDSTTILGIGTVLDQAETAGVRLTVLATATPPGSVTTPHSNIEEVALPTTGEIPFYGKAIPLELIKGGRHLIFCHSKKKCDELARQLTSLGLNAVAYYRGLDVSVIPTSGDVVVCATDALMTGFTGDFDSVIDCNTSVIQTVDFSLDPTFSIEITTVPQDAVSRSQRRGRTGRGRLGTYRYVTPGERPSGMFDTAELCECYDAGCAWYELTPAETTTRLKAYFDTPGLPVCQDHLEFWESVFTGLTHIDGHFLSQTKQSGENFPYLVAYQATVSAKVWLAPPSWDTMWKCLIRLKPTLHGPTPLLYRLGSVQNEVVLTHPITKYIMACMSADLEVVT

T2: fluorescein isothiocyanate-labeled NS4A(21'-34') core peptide (hepatitis C virus, also: FITC label, position not given here)
T2 peptide: KKGSVVIVGRIVLSGKK

B1: NS3 domain of HCV genotype-4 (domain or fragment)
chain: APITAYAQQTRGLFSTIVTSLTGRDTNENCGEVQVLSTATQSFLGTAVNGVMWTVYHGAGAKTISGPKGPVNQMYTNVDQDLVGWPAPPGVRSLAPCTCGSADLYLVTRHADVIPVRRRGDTRGALLSPRPISILKGSSGGPLLCPMGHRAGIFRAAVCTRGVAKAVDFVPVESLETTMRSP

In data set [1] the target is T1, NS3 genotype-4. The data set can be described thus: Fluorescence anisotropy, dissociation constant of FITC-NS4A with NS3. The format is binding, HCV genotype-4. In short, it runs like this: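 His-tagged HCV-4 NS3 domain (expressed in E. coli Rosetta (DE3) pLysS, Ni-NTA purified) serially diluted in 20 mM HEPES, 10 mM DTT, 200 mM NaCl, pH 7.6, with 0.1 µM FITC-labelled NS4A 21'-34' core peptide. Shaken at room temperature for 15, 45, 90 and 120 min. Fluorescence anisotropy read at 480/520 nm. Kd fitted with a single-binding-site model at 90 min.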
A general note: Fluorescence polarisation rises when a labelled molecule tumbles more slowly, as on binding a larger partner.

For data set [2], the system named is NS3 domain of HCV genotype-4. Description: Differential static light scattering. The class given is binding.
Data set [3] addresses B1. The data set can be described thus: differential static light scattering.
Data set [4] addresses B1. Description: differential static light scattering.
Data set [5] has as its target B1. Description: differential static light scattering.
For data set [6], the target named is B1. Description: differential static light scattering.
Data set [7] has as its target B1. The data set can be described thus: differential static light scattering.
The target in data set [8] is B1. The data set can be described thus: differential static light scattering.
The target of data set [9] is B1. Description: differential static light scattering.
The target in data set [10] is T2, fluorescein isothiocyanate-labeled …. Description: fluorescence polarisation.

These results are taken from article PMC7195562 (Journal of Advanced Research, 2020).

Read-outs that look alike come from different tables or passages of the source. Ends that are not written are not given here. Peptide text beside a SMILES is read from it.

For the molecule `CC[C@H](C)[C@H](NC(=O)[C@H](CCCNC(=N)N)NC(=O)CNC(=O)[C@@H](NC(=O)[C@@H](NC(=O)[C@@H](NC(=O)[C@@H](NC(=O)[C@H](CO)NC(=O)CNC(=O)[C@H](CCCCN)NC(=O)[C@@H](N)CCCCN)C(C)C)C(C)C)[C@@H](C)CC)C(C)C)C(=O)N[C@H](C(=O)N[C@@H](CC(C)C)C(=O)N[C@@H](CO)C(=O)NCC(=O)N[C@@H](CCCCN)C(=O)N[C@@H](CCCCN)C(=O)O)C(C)C` [NS4A] (H-KKGSVVIVGRIVLSGKK-OH), the Kd in data set [1] was found to be 169 ± 3.7 nM.
As for GSxG23VIVGRIVLSG [Pep-15], the “Tagg shift higher than that of the native NS4A” value in data set [2] (2:1 ratio, room temperature, 2 h) was determined as 1.07 °C. Besides, the “binding affinity by DSLS compared with the native peptide” value in data set [2] (all conditions (Fig. S6)) was “higher binding affinity than the native peptide”.
Turning to KKGSVVIVGRIVLSGKK [native NS4A(21'-34') core peptide (KK-GSVVIVGRIVLSG-KK)], the ΔTagg worked out at 1.71 °C in data set [3]; 1.97 °C in [4]; 1.62 °C in [5]; 2.83 °C in data set [6]; 2.09 °C in data set [7]; 0.998 °C in data set [8]. The same molecule showed a ΔTagg in data set [9] of 3.16 °C.
B1: in data set [10], the Kd turned out to be 169 ± 3.7 nM.

The Kd is a measure of binding affinity in units of concentration. Read a high Kd as weaker binding.
